In ChEMBL document CHEMBL3352237, “Synthesis and biological evaluation of novel peptide BF2 as an antibacterial agent against clinical isolates of vancomycin-resistant enterococci” (J Med Chem, 2014):

Experiments:
Enterococcus faecium [1] = assay: Bactericidal activity against vancomycin-resistant Enterococcus faecium clinical isolate 17301 after 24 hrs by two-fold serial dilution method; type: functional; conditions: isolate 17301, 24 h
Enterococcus faecium [2] = assay: Bactericidal activity against vancomycin-resistant Enterococcus faecium clinical isolate 10177 after 24 hrs by two-fold serial dilution method; type: functional; conditions: isolate 10177, 24 h
Enterococcus faecium [3] = assay: Bactericidal activity against vancomycin-resistant Enterococcus faecium clinical isolate 28/211 after 24 hrs by two-fold serial dilution method; type: functional; conditions: isolate 28/211, 24 h
Enterococcus faecium [4] = assay: Bactericidal activity against vancomycin-resistant Enterococcus faecium clinical isolate 15/213 after 24 hrs by two-fold serial dilution method; type: functional; conditions: isolate 15/213, 24 h
Enterococcus faecium [5] = assay: Bactericidal activity against vancomycin-resistant Enterococcus faecium clinical isolate 14643 after 24 hrs by two-fold serial dilution method; type: functional; conditions: isolate 14643, 24 h
Enterococcus faecium [6] = assay: Bactericidal activity against vancomycin-resistant Enterococcus faecium clinical isolate 5396 after 24 hrs by two-fold serial dilution method; type: functional; conditions: isolate 5396, 24 h
Enterococcus faecium [7] = assay: Bactericidal activity against vancomycin-resistant Enterococcus faecium clinical isolate 31176 after 24 hrs by two-fold serial dilution method; type: functional; conditions: isolate 31176, 24 h
Enterococcus faecium [8] = assay: Bactericidal activity against vancomycin-resistant Enterococcus faecium clinical isolate 27/221 after 24 hrs by two-fold serial dilution method; type: functional; conditions: isolate 27/221, 24 h
Enterococcus faecium [9] = assay: Bactericidal activity against vancomycin-resistant Enterococcus faecium clinical isolate 147969 after 24 hrs by two-fold serial dilution method; type: functional; conditions: isolate 147969, 24 h
Enterococcus faecium [10] = assay: Bactericidal activity against vancomycin-resistant Enterococcus faecium clinical isolate 29/203 after 24 hrs by two-fold serial dilution method; type: functional; conditions: isolate 29/203, 24 h
Enterococcus faecium [11] = assay: Bactericidal activity against vancomycin-resistant Enterococcus faecium clinical isolate 30/48 after 24 hrs by two-fold serial dilution method; type: functional; conditions: isolate 30/48, 24 h
Enterococcus faecium [12] = assay: Bactericidal activity against vancomycin-resistant Enterococcus faecium clinical isolate 16475 after 24 hrs by two-fold serial dilution method; type: functional; conditions: isolate 16475, 24 h
Enterococcus faecium [13] = assay: Bactericidal activity against vancomycin-resistant Enterococcus faecium clinical isolate 12/266 after 24 hrs by two-fold serial dilution method; type: functional; conditions: isolate 12/266, 24 h
Enterococcus faecium [14] = assay: Bactericidal activity against vancomycin-resistant Enterococcus faecium clinical isolate 18906 after 24 hrs by two-fold serial dilution method; type: functional; conditions: isolate 18906, 24 h
Enterococcus faecium [15] = assay: Bactericidal activity against vancomycin-resistant Enterococcus faecium clinical isolate 13246 after 24 hrs by two-fold serial dilution method; type: functional; conditions: isolate 13246, 24 h
Enterococcus faecalis [16] = assay: Bactericidal activity against vancomycin-resistant Enterococcus clinical isolate assessed as log reduction at 2 times MIC after 60 to 120 mins by serial dilution method; type: functional
In short: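 Time-kill assay: enterococci exposed to peptide at 2× MIC, with viable counts read as log10 CFU/mL over a 60–120 min exposure. Run on ATCC 29212 and a clinical isolate.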

[17] = Hemolytic activity against human RBC at 5 times MIC after 1 hr by spectrophotometry; type: ADME, cell-based, Erythrocyte; conditions: red blood cells, read-out: Activity
Enterococcus [18] = assay: Antibacterial activity against vancomycin-resistant Enterococcus ATCC 51299 after 18 to 20 hrs by checkerboard titration method in presence of vancomycin; type: functional
Enterococcus [19] = assay: Antibacterial activity against vancomycin-resistant Enterococcus ATCC 51299 after 18 to 20 hrs by checkerboard titration method in presence of linezolid; type: functional
Enterococcus [20] = assay: Antibacterial activity against vancomycin-resistant Enterococcus clinical isolate after 18 to 20 hrs by checkerboard titration method in presence of vancomycin; type: functional
Enterococcus [21] = assay: Antibacterial activity against Enterococcus infected in Wistar albino rat assessed as reduction in cell count at 2 times MIC, iv after 1 hr relative to control; type: functional; set-up: scale not given: the % may be the effect or the level left
In short: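 Female Wistar albino rats, 40−45 days old, 125−150 g, 5 groups of 3. Enterococci were grown to log phase in MH broth, centrifuged at 1000g for 15 min, and diluted in PBS to 4 × 10^6 CFU/mL. Rats were inoculated i.v. and treated i.v. 1 h later with 12.5, 25 or 37.5 mg/kg peptide, PBS vehicle, or linezolid 25 mg/kg. Tail-vein blood taken 1 h post-treatment was plated on blood agar, incubated overnight at 37 °C, and colonies counted.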

Enterococcus faecalis [22] = assay: Antibacterial activity against vancomycin-resistant Enterococcus faecalis clinical isolate 7670 after overnight incubation by two-fold serial dilution method; type: functional
Enterococcus faecalis [23] = assay: Antibacterial activity against vancomycin-resistant Enterococcus faecalis clinical isolate 22626 after overnight incubation by two-fold serial dilution method; type: functional
Enterococcus faecalis [24] = assay: Antibacterial activity against vancomycin-resistant Enterococcus faecalis clinical isolate 7079 after overnight incubation by two-fold serial dilution method; type: functional
Enterococcus faecalis [25] = assay: Antibacterial activity against vancomycin-resistant Enterococcus faecalis clinical isolate 5642 after overnight incubation by two-fold serial dilution method; type: functional
Enterococcus faecalis [26] = assay: Antibacterial activity against vancomycin-resistant Enterococcus faecalis clinical isolate 5648 after overnight incubation by two-fold serial dilution method; type: functional
Enterococcus faecium [27] = assay: Antibacterial activity against vancomycin-resistant Enterococcus faecium clinical isolate 7/27 after overnight incubation by two-fold serial dilution method; type: functional
Enterococcus faecium [28] = assay: Antibacterial activity against vancomycin-resistant Enterococcus faecium clinical isolate 23/240 after overnight incubation by two-fold serial dilution method; type: functional
Enterococcus faecium [29] = assay: Antibacterial activity against vancomycin-resistant Enterococcus faecium clinical isolate 28/211 after overnight incubation by two-fold serial dilution method; type: functional
Enterococcus faecium [30] = assay: Antibacterial activity against vancomycin-resistant Enterococcus faecium clinical isolate 151495 after overnight incubation by two-fold serial dilution method; type: functional
Enterococcus faecium [31] = assay: Antibacterial activity against vancomycin-resistant Enterococcus faecium clinical isolate 15/213 after overnight incubation by two-fold serial dilution method; type: functional
Enterococcus faecium [32] = assay: Antibacterial activity against vancomycin-resistant Enterococcus faecium clinical isolate 31386 after overnight incubation by two-fold serial dilution method; type: functional
Enterococcus faecium [33] = assay: Antibacterial activity against vancomycin-resistant Enterococcus faecium clinical isolate 147969 after overnight incubation by two-fold serial dilution method; type: functional
Enterococcus faecium [34] = assay: Antibacterial activity against vancomycin-resistant Enterococcus faecium clinical isolate 30/48 after overnight incubation by two-fold serial dilution method; type: functional
Enterococcus faecium [35] = assay: Antibacterial activity against vancomycin-resistant Enterococcus faecium clinical isolate 6/22 after overnight incubation by two-fold serial dilution method; type: functional
Enterococcus faecium [36] = assay: Antibacterial activity against vancomycin-resistant Enterococcus faecium clinical isolate 13246 after overnight incubation by two-fold serial dilution method; type: functional
Enterococcus [37] = assay: Bactericidal activity against […] after 24 hrs by two-fold serial dilution method; type: functional; conditions: ATCC 29212, 24 h
Enterococcus faecalis [38] = assay: Bactericidal activity against vancomycin-resistant Enterococcus faecalis clinical isolate 5814 after 24 hrs by two-fold serial dilution method; type: functional; conditions: isolate 5814, 24 h
Enterococcus faecalis [39] = assay: Bactericidal activity against vancomycin-resistant Enterococcus faecalis clinical isolate 21/235 after 24 hrs by two-fold serial dilution method; type: functional; conditions: isolate 21/235, 24 h
Enterococcus faecalis [40] = assay: Bactericidal activity against vancomycin-resistant Enterococcus faecalis clinical isolate 5642 after 24 hrs by two-fold serial dilution method; type: functional; conditions: isolate 5642, 24 h
Enterococcus faecalis [41] = assay: Bactericidal activity against vancomycin-resistant Enterococcus faecalis clinical isolate 6093 after 24 hrs by two-fold serial dilution method; type: functional; conditions: isolate 6093, 24 h
Enterococcus faecalis [42] = assay: Bactericidal activity against vancomycin-resistant Enterococcus faecalis clinical isolate 387702 after 24 hrs by two-fold serial dilution method; type: functional; conditions: isolate 387702, 24 h

Work on H-RWRLLLLKKH-OH yielded an MBC (Enterococcus faecium [1]) of 25 µg/mL, an MBC (Enterococcus faecium [2]) of 25 µg/mL and an MBC (Enterococcus faecium [3]) of 25 µg/mL. For the same substance, the MBC (Enterococcus faecium [4]) was 25 µg/mL, the MBC (Enterococcus faecium [5]) was 25 µg/mL and the MBC (Enterococcus faecium [6]) was 25 µg/mL. It also gave an MBC (Enterococcus faecium [7]) of 25 µg/mL, an MBC (Enterococcus faecium [8]) of 25 µg/mL and an MBC (Enterococcus faecium [9]) of 25 µg/mL. It also gave an MBC (Enterococcus faecium [10]) of 25 µg/mL, an MBC (Enterococcus faecium [11]) of 25 µg/mL and an MBC (Enterococcus faecium [12]) of 25 µg/mL. It also gave an MBC (Enterococcus faecium [13]) of 25 µg/mL, an MBC (Enterococcus faecium [14]) of 25 µg/mL and an MBC (Enterococcus faecium [15]) of 25 µg/mL. The MBC (Enterococcus faecalis [16]) was 25 µg/mL, the hemolysis at 1 h, 5 times MIC [17] was less than 5% and the “fractional inhibitory concentration index (FICI)” value (Enterococcus [18]) was 0.06. The “fractional inhibitory concentration index (FICI)” value (Enterococcus [19]) was 2.1, the “fractional inhibitory concentration index (FICI)” value (Enterococcus [20]) was 0.25 and the Activity (Enterococcus [21]) was 76%. The MIC (Enterococcus faecalis [22]) was 12.5 µg/mL, the MIC (Enterococcus faecalis [23]) was 12.5 µg/mL and the MIC (Enterococcus faecalis [24]) was 12.5 µg/mL. For the same substance, the MIC (Enterococcus faecalis [25]) was 12.5 µg/mL, the MIC (Enterococcus faecalis [26]) was 12.5 µg/mL and the MIC (Enterococcus faecium [27]) was 12.5 µg/mL. The MIC (Enterococcus faecium [28]) was 12.5 µg/mL, the MIC (Enterococcus faecium [29]) was 12.5 µg/mL and the MIC (Enterococcus faecium [30]) was 6.25 µg/mL. The MIC (Enterococcus faecium [31]) was 6.25 µg/mL, the MIC (Enterococcus faecium [32]) was 6.25 µg/mL and the MIC (Enterococcus faecium [33]) was 12.5 µg/mL. For the same substance, the MIC (Enterococcus faecium [34]) was 12.5 µg/mL, the MIC (Enterococcus faecium [35]) was 12.5 µg/mL and the MIC (Enterococcus faecium [36]) was 12.5 µg/mL. It also gave an MBC (Enterococcus [37]) of 25 µg/mL, an MBC (Enterococcus faecalis [38]) of 25 µg/mL and an MBC (Enterococcus faecalis [39]) of 25 µg/mL. For the same substance, the MBC (Enterococcus faecalis [40]) was 25 µg/mL, the MBC (Enterococcus faecalis [41]) was 25 µg/mL and the MBC (Enterococcus faecalis [42]) was 25 µg/mL.
